For orientation: IC50 means the midpoint of a concentration-inhibition curve.

Consider 6 compounds from ChEMBL document CHEMBL1926616, “Design, synthesis and biological evaluation of novel glycosylated diphyllin derivatives as topoisomerase II inhibitors” (Eur J Med Chem, 2012).

Assay [1] deals with MCF7. Description: Cytotoxicity against human MCF7 cells after 72 hrs by sulforhodamine B and MTT assay. To be noted: MCF7, 72 h. In kind it is functional, cell-based. The method in brief:
(§1)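 Log-phase cells were plated overnight and exposed for 72 h to a 5-concentration gradient, in triplicate wells. SRB arm: 10% cold TCA fixation for 1 h at 4 °C, 4 mg/ml SRB in 1% acetic acid for 15 min, dye dissolved in 10 mM Tris-HCl, read at 520 nm. MTT arm: 5 mg/mL MTT for 4 h at 37 °C, SDS-isobutanol-HCl solubilisation for 12–20 h, read at 570 nm. IC50 by Logit method from at least 3 independent tests.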

The test system of assay [2] is K562. Kind of assay: Resistance index, ratio of IC50 for adriamycin-selected multi drug-resistant human K562 cells to IC50 for human K562 cells. In kind it is functional. The method in brief:
(§2)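 Resistance factor is the IC50 in the resistant line divided by the IC50 in the parental line. Both IC50s come from 72 h SRB/MTT growth-inhibition assays, derived by the Logit method from at least 3 independent tests.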

For assay [3], the system named is K562. Description: Cytotoxicity against adriamycin-selected multi drug-resistant human K562 cells after 72 hrs by sulforhodamine B and MTT assay. Format: functional, cell-based. To be noted: K562, 72 h. The method in brief:
(§3)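 Log-phase cells were seeded, preincubated (overnight for SRB, 24 h for MTT), then given a five-concentration gradient in triplicate wells for 72 h. For MTT, reagent was added for 4 h at 37 °C, solubilized in SDS-isobutanol-HCl for 12-20 h, and read at 570 nm. IC50 was derived by the Logit method from at least 3 independent tests.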
On the technique in general: Tetrazolium assays rely on reduction of a dye to a coloured formazan, in cell work by metabolically active cells.

Assay [4] concerns HCT-116. Description: Cytotoxicity against human HCT116 cells after 72 hrs by sulforhodamine B and MTT assay. In kind it is functional, cell-based. Conditions: HCT-116, 72 h. The method in brief: as §1
Assay [5] deals with KB. Kind of assay: Cytotoxicity against human KB cells after 72 hrs by sulforhodamine B and MTT assay. Format: functional, cell-based. The method in brief:
as §1

For assay [6], the system named is K562. Description: Cytotoxicity against human K562 cells after 72 hrs by sulforhodamine B and MTT assay. In kind it is functional, cell-based. Conditions: K562, 72 h. The method in brief:
as §3

Assay [7] concerns KB. Description: Resistance index, ratio of IC50 for vincristine-selected multi drug-resistant human KB cells to IC50 for human KB cells. Format: functional. The method in brief:
as §2

The test system of assay [8] is KB. Kind of assay: Cytotoxicity against vincristine-selected multi drug-resistant human KB cells after 72 hrs by sulforhodamine B and MTT assay. In kind it is functional, cell-based. The method in brief:
as §3

Assay [9] deals with DNA topoisomerase 2-alpha (Homo sapiens) (UniProt P11388). Kind of assay: Inhibition of human topoisomerase 2-mediated decatenation of kinetoplast DNA at 100 uM after 15 mins by agarose gel electrophoresis. The method in brief:
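ATP-dependent kDNA decatenation by 1 unit Topo II in 50 mM Tris-HCl pH 7.7, 50 mM KCl, 5 mM MgCl2, 1 mM ATP, 0.5 mM DTT, 0.5 mM EDTA and BSA, run for 15 min at 37 °C. Stopped with 10% SDS, then run on 1% agarose in TAE at 4 V/cm for 1 h and stained with ethidium bromide.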

The test system of assay [10] is HL-60. Kind of assay: Cell cycle arrest in human HL60 cells assessed as accumulation at G2/M phase at 1 to 10 uM using propidium iodide stain by FACS-flow cytometry. In kind it is functional, cell-based. Conditions: TDE = time-dependent effect.
Assay [11] concerns HL-60. Kind of assay: Cell cycle arrest in human HL60 cells assessed as accumulation at S phase at 1 uM after 24 hrs using propidium iodide stain by FACS-flow cytometry (reference value: 38.4%). In kind it is functional. On the technique in general: A flow cytometer gives signals particle by particle.
Assay [12] has as its system HCT-116. Kind of assay: Cell cycle arrest in human HCT116 cells assessed as accumulation at G2/M phase at 1 to 10 uM after 24 hrs using propidium iodide stain by FACS-flow cytometry. Format: functional, cell-based.
The test system of assay [13] is HCT-116. Description: Cell cycle arrest in human HCT116 cells assessed as accumulation at G2/M phase after 24 hrs using propidium iodide stain by FACS-flow cytometry. Format: functional, cell-based.
Assay [14] concerns HL-60. Kind of assay: Cell cycle arrest in human HL60 cells assessed as accumulation at G0/G1 phase after 24 hrs using propidium iodide stain by FACS-flow cytometry. Format: functional, cell-based.
Assay [15] concerns HL-60. Description: Cell cycle arrest in human HL60 cells assessed as accumulation at G2/M phase at 10 uM after 24 hrs using propidium iodide stain by FACS-flow cytometry (reference value: 22.6%). In kind it is functional.
The test system of assay [16] is HL-60. Kind of assay: Cell cycle arrest in human HL60 cells assessed as accumulation at G2/M phase at 1 uM after 24 hrs using propidium iodide stain by FACS-flow cytometry (reference value: 22.6%). In kind it is functional.
Assay [17] concerns HCT-116. Kind of assay: Cell cycle arrest in human HCT116 cells assessed as accumulation at G0/G1 phase at 1 to 10 uM using propidium iodide stain by FACS-flow cytometry. Format: functional, cell-based. Conditions: TDE = time-dependent effect.
Assay [18] deals with HL-60. Description: Cell cycle arrest in human HL60 cells assessed as accumulation at G0/G1 phase at 1 uM after 24 hrs using propidium iodide stain by FACS-flow cytometry (reference value: 39%). Format: functional.
Assay [19] deals with HCT-116. Kind of assay: Cell cycle arrest in human HCT116 cells assessed as accumulation at G2/M phase at 1 to 10 uM using propidium iodide stain by FACS-flow cytometry. Format: functional, cell-based. To be noted: TDE = time-dependent effect.
The test system of assay [20] is HL-60. Kind of assay: Induction of apoptosis in human HL60 cells assessed as DNA fragmentation at 10 uM after 36 hrs by gel electrophoresis. In kind it is functional, cell-based. The method in brief:
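HL-60 cells were seeded and exposed to compound for 36 h. Harvested cells were lysed with an equal volume of 1.2% SDS, and the fragmented DNA was extracted and resolved by gel electrophoresis.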

Assay [21] has as its system HL-60. Kind of assay: Cell cycle arrest in human HL60 cells assessed as accumulation at G0/G1 phase at 1 to 10 uM using propidium iodide stain by FACS-flow cytometry. In kind it is functional, cell-based. To be noted: TDE = time-dependent effect.
Assay [22] deals with HL-60. Description: Cell cycle arrest in human HL60 cells assessed as accumulation at G0/G1 phase at 10 uM after 24 hrs using propidium iodide stain by FACS-flow cytometry (reference value: 39%). In kind it is functional.
Assay [23] deals with HCT-116. Kind of assay: Cell cycle arrest in human HCT116 cells assessed as accumulation at G0/G1 phase after 24 hrs using propidium iodide stain by FACS-flow cytometry. Format: functional, cell-based.
Assay [24] relates to HL-60. Description: Cell cycle arrest in human HL60 cells assessed as accumulation at G2/M phase after 24 hrs using propidium iodide stain by FACS-flow cytometry. In kind it is functional, cell-based.
The test system of assay [25] is HL-60. Kind of assay: Cell cycle arrest in human HL60 cells assessed as accumulation at S phase at 10 uM after 24 hrs using propidium iodide stain by FACS-flow cytometry (reference value: 38.4%). In kind it is functional.
The test system of assay [26] is HCT-116. Description: Cell cycle arrest in human HCT116 cells assessed as accumulation at G0/G1 phase at 1 to 10 uM after 24 hrs using propidium iodide stain by FACS-flow cytometry. Format: functional, cell-based.

Molecules are shown by their SMILES. Activity calls are given as the source filed them. The calls are words filed in the database; no cut-off is given here.

DNA topoisomerase 2-alpha (Homo sapiens), sequence (P11388 whole entry): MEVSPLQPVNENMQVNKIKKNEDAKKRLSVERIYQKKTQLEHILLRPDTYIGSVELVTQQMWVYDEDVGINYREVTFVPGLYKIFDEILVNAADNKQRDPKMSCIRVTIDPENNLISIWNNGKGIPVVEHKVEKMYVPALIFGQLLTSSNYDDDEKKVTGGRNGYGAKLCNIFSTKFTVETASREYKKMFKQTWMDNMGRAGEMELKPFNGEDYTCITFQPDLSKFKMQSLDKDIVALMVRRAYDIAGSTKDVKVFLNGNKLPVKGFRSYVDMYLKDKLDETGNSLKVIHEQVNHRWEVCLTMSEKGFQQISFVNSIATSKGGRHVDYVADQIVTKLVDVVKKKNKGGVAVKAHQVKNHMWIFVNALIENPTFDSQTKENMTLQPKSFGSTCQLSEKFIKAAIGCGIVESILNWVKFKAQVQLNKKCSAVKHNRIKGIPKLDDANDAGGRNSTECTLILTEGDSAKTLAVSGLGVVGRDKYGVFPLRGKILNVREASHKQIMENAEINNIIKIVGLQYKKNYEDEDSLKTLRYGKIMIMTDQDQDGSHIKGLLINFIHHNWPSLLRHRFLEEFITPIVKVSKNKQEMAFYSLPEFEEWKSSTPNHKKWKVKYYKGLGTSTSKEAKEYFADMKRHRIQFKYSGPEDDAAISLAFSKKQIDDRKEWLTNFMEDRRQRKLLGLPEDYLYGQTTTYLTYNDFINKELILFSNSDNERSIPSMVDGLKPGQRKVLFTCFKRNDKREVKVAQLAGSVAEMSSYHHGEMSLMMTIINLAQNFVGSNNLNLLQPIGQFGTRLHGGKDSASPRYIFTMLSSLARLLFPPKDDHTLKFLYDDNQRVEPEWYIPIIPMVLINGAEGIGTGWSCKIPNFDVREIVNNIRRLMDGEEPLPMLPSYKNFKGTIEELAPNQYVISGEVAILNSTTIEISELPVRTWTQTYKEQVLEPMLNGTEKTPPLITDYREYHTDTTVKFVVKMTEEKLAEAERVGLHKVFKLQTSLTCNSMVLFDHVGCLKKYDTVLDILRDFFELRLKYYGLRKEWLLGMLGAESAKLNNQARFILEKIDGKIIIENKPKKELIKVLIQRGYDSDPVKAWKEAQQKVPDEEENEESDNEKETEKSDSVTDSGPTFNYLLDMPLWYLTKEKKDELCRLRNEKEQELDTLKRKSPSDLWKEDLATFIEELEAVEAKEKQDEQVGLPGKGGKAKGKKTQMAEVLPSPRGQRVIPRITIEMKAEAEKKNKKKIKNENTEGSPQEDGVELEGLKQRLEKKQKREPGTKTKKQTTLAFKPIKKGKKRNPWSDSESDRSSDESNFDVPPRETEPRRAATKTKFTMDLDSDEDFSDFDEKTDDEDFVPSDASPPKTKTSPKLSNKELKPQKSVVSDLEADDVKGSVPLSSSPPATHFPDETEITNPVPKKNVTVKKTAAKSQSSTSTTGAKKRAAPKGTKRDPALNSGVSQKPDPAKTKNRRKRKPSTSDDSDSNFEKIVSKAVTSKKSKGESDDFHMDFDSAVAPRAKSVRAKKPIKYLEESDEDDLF

Take `COc1cc([C@@H]2c3cc4c(cc3[C@@H](O[C@@H]3O[C@@H]5CO[C@@H](C)O[C@H]5[C@H](O)[C@H]3O)[C@H]3COC(=O)[C@H]23)OCO4)cc(OC)c1O` [ETOPOSIDE]: the IC50 was 1.09 µM in assay [1]; 243 µM in assay [3]; 0.91 µM in [4]; 0.85 µM in assay [5]; 5.16 µM in assay [6]; 153 µM in assay [8]. Besides, the entries for the “Ratio IC50” value in assay [2] and in assay [7] were 47.1 and 180.3, respectively. The inhibition result in [9] was “inactive”.
Regarding `COc1cc2c(O[C@@H]3O[C@H](C)[C@@H](O)[C@H](O)[C@H]3O)c3c(c(-c4ccc5c(c4)OCO5)c2cc1OC)C(=O)OC3` [PATENTIFLORIN A], the Activity entry is “tde” in assay [10]; 38% in [11]; “Dose-dependent effect” in [13]; “Dose-dependent effect” in assay [14]; 22.8% in assay [15]; 16.1% in assay [16]. The Activity entry was “tde” in assay [17]; 45.9% in assay [18]; “tde” in assay [19]; “tde” in assay [21]; 54.4% in assay [22]; “Dose-dependent effect” in assay [23]. For the same compound, the figures for the Activity entry in assay [24] and in assay [25] were “Dose-dependent effect” and 22.8%, respectively. The IC50 came out at 0.44 µM in assay [1]; 16.1 µM in assay [3]; 0.99 µM in assay [4]; 0.093 µM in [5]; 1.43 µM in assay [6]; 0.573 µM in assay [8]. The result in assay [12], in [20] and in [26] was Active. The “Ratio IC50” value amounted to 11.3 in assay [2] and 6.2 in [7]. In assay [9], the inhibition entry is “inactive”.
As for `COc1cc2c(O[C@@H]3OC[C@@H](O)[C@H](O)[C@H]3O)c3c(c(-c4ccc5c(c4)OCO5)c2cc1OC)C(=O)OC3`, the Activity result in assay [10] is “tde”; in [11], 35.5%; in assay [13], “Dose-dependent effect”; in [14] it was “Dose-dependent effect”; in [15], 19.2%; in [16], 18.9%. The Activity entry was “tde” in assay [17]; 45.6% in [18]; “tde” in assay [19]; “tde” in assay [21]; 47% in [22]; “Dose-dependent effect” in assay [23]. The Activity entry was “Dose-dependent effect” in assay [24] and 33.8% in assay [25]. The 50% inhibitory concentration (IC50) in assay [1] turned out to be 1.55 µM; in assay [3], 58.8 µM; in assay [4], 0.82 µM; in [5], 0.41 µM; in [6], 4.4 µM; in assay [8] it was 1.19 µM. Moreover, the result in assay [12], in [20] and in assay [26] was Active. The “Ratio IC50” value in assay [2] was found to be 13.4; in assay [7], 2.9. Also, the inhibition result in assay [9] is “inactive”.
For the compound `COc1cc2c(O[C@@H]3O[C@@H]4CO[C@@H](C)O[C@H]4[C@H](O)[C@H]3O)c3c(c(-c4ccc5c(c4)OCO5)c2cc1OC)C(=O)OC3`, the Activity result is “tde” in assay [10]; 23.4% in [11]; “Dose-dependent effect” in [13]; “Dose-dependent effect” in assay [14]; 24.6% in [15]; 22.9% in [16]. The Activity result is “tde” in assay [17]; 53.6% in assay [18]; “tde” in [19]; “tde” in [21]; 56.2% in assay [22]; “Dose-dependent effect” in assay [23]. The Activity entry in assay [24] is “Dose-dependent effect”; in assay [25], 19.2%. Moreover, the IC50 amounted to 0.004 µM in assay [1]; 0.853 µM in assay [3]; 0.008 µM in [4]; 0.003 µM in assay [5]; 0.044 µM in assay [6]; 0.076 µM in assay [8]. Further, the result in [12], in assay [20] and in [26] was Active. Besides, the “Ratio IC50” value in assay [2] is given as 19.4; in assay [7] it was 25.3. Besides, in [9], the inhibition result was “Active”.
As to `COc1cc2c(O[C@@H]3O[C@H](C)[C@H](O)[C@H](O)[C@H]3O)c3c(c(-c4ccc5c(c4)OCO5)c2cc1OC)C(=O)OC3`, the 50% inhibitory concentration (IC50) in assay [1] worked out at 1.81 µM; in [4], 6.43 µM; in [5], 3.05 µM. In addition, the Activity in assay [11] was determined as 30%; in [15] it was 24.9%; in assay [16], 31.5%; in assay [18], 38.6%; in assay [22] it was 40.5%; in assay [25], 34.6%. Further, the result in [12] and in assay [26] was inactive. The outcome in [20] was Active. Besides, in [9], the inhibition entry is “inactive”.
`COc1cc2c(O)c3c(c(-c4ccc5c(c4)OCO5)c2cc1OC)C(=O)OC3` [DIPHYLLIN]: the half-maximal inhibitory concentration (IC50) came out at 0.54 µM in assay [1]; 23.5 µM in [3]; 3.54 µM in assay [4]; 0.78 µM in [5]; 1.67 µM in [6]; 3.15 µM in assay [8]. Moreover, the “Ratio IC50” value is 14.1 in [2] and 4 in assay [7]. The inhibition entry in assay [9] was “Active”.
